Among the data in ChEMBL document CHEMBL1155475, “Semisynthesis and pharmacological activities of thyroxine analogs: Development of new angiogenesis modulators” (2010) are Activity and inhibition values, retold here.

Assay type in all cases: functional
For test [1], the species on record is Gallus gallus. The test is described as follows: Stimulation of angiogenesis of fertilized chicken egg membrane assessed as stimulation of blood vessel formation at 10 ug/CAM after 48 hrs by CAM assay. An outline of the steps:
(§1)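 Chick chorioallantoic membrane model. Filter disks are soaked in 3 mg/mL cortisone acetate in 95% ethanol, air-dried, then saturated with test agent, L-T4 or FGF, and placed on the CAM. Agents are tested at 10 µg/CAM. Tissue beneath the disk is harvested after 48 h and examined by stereomicroscope at 50× with digital image capture. Data are mean ± SEM, n = 8.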

For another test, the system named is Mus musculus. Kind of test: Stimulation of angiogenesis in Matrigel plug implanted C57BL/6 mouse assessed as increase of hemoglobin level after 14 days at 10 ug/plug by Matrigel assay. An outline of the steps: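 Mouse subcutaneous Matrigel plug. Matrigel is kept cold and compound is added with or without agonist. Plugs are injected subcutaneously at three sites per animal, 100 µL total. On day 14 the plugs are collected, homogenized in ddH2O and centrifuged 4000 rpm for 10 min. Supernatant is mixed with Drabkin's reagent for 15–30 min, A540 is read, and hemoglobin (mg/mL) is taken from a standard curve. Three implants per mouse, n = 6 per group.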

The species named for test [2] is Gallus gallus. Kind of test: Antiangiogenesis of fertilized chicken egg membrane assessed as inhibition of FGF-induced blood vessel formation at 10 ug/CAM after 48 hrs by CAM assay. The gist of the method: as §1

With `CNC(Cc1cc(I)c(Oc2cc(I)c(O)c(I)c2)c(I)c1)C(=O)O` (configuration not stated), the Activity is 44% in the test listed under Gallus gallus [1] and 87% in the test with Mus musculus.

As to `CCCC(=O)NC(Cc1cc(I)c(Oc2cc(I)c(O)c(I)c2)c(I)c1)C(=O)O` (configuration not stated), the values for the Activity in the test listed under Gallus gallus [1] and in the test with Mus musculus were 34% and 62%, respectively. As to `CCNC(Cc1cc(I)c(Oc2cc(I)c(O)c(I)c2)c(I)c1)C(=O)O` (configuration not stated), the Activity in the test filed under Gallus gallus [1] worked out at 86%; in the test with Mus musculus, 45%.

Take `CC(C)[Si](OC(=O)C(Cc1cc(I)c(Oc2cc(I)c(O)c(I)c2)c(I)c1)NC(=O)OC(C)(C)C)(C(C)C)C(C)C` (configuration not stated): the figures for the Activity in the test filed under Gallus gallus [1] and in the test on Mus musculus were 4% and 0%, respectively. `CC(=O)NC(Cc1cc(I)c(Oc2cc(I)c(OC(C)=O)c(I)c2)c(I)c1)C(=O)O` (configuration not stated): the Activity in the test listed under Gallus gallus [1] stood at 67%; with Mus musculus it was 95%. The corresponding values for `N[C@@H](Cc1cc(I)c(Oc2cc(I)c(O)c(I)c2)c(I)c1)C(=O)O` [LEVOTHYROXINE] are 88% and 100%. With `CCNC(Cc1cc(I)c(Oc2cc(I)c(O)c(I)c2)c(I)c1)C(=O)OCC` (configuration not stated), in the test filed under Gallus gallus [2], the inhibition (as a rule, the share of the control response that was lost under treatment) came out at 38%. For `CC(C)[Si](OC(=O)C(Cc1cc(I)c(Oc2cc(I)c(OCC3CO3)c(I)c2)c(I)c1)NC(=O)OC(C)(C)C)(C(C)C)C(C)C` (configuration not stated), the Activity in the test filed under Gallus gallus [1] stood at 34%; in the test with Mus musculus, 0%. Taken in the same sequence, the figures for `CC(C)(C)OC(=O)NC(Cc1cc(I)c(Oc2cc(I)c(OCC3CO3)c(I)c2)c(I)c1)C(=O)OCC1CO1` (configuration not stated) were 56% and 0%.
